# Measured values from different studies.
# Lines come from different studies, so protocols differ.
# Target: Mitogen-activated protein kinase 13 (MAPK13, Homo sapiens, UniProt O15264)
# Sequence (O15264 1-365, as in one of the studies): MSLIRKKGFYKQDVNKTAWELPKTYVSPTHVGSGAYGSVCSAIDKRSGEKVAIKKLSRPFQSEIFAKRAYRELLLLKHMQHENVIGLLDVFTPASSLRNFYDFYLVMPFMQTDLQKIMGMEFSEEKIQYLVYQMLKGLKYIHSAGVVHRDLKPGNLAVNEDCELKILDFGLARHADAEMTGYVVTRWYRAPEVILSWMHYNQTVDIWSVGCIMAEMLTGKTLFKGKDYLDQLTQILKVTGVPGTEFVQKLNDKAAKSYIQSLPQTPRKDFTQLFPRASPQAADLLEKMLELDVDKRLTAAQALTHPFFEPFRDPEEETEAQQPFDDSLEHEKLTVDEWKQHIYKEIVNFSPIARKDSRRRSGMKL
Structure (SMILES),observed,mode,method,concentration,measurement,value
CC1(C)NC(=O)c2[nH]c3c(Cl)c(Cl)ccc3c2C1C#N (stereo not drawn),thermal stability,,DSF,10 µM,ΔTm,0.9 °C
COc1cc(Cl)c(C(=O)N[C@@H](CN[C@H]2CC[C@@H](N)CC2)Cc2ccc(C#N)cc2)cc1-c1ccc(CN[C@H](C)c2ccc(C)cc2)o1,enzyme activity,inhibitor,,1 µM,remaining activity,101%
O=C(O)c1cc(-c2ccc(C3CCNCC3)cc2)c2ccc(-c3ccc(C(F)(F)F)cc3)cc2c1,cell-free assay,,competition with immobilised ligand,1 µM,remaining binding,97%
COc1cc2c(Nc3ccc(Br)cc3F)ncnc2cc1OCC1CCN(C)CC1,cell-free assay,,,0.5 µM,remaining signal,95.5%
O=C(O)[C@@H]1[C@@H](Cn2nnc3ccccc3c2=O)CC[C@H]1C(=O)c1ccc(OCCC2CCOCC2)cc1,cell-free assay,,competition with immobilised ligand,1 µM,remaining binding,94%
Cc1ccc(Nc2nccc(N(C)c3ccc4c(C)n(C)nc4c3)n2)cc1S(N)(=O)=O,enzyme activity,inhibitor,,0.3 µM,inhibition,-11%
Nc1nc(Nc2ccccc2)sc1C(=O)c1c(F)cccc1F,enzyme activity,inhibitor,,10 µM,remaining activity,62%
Oc1cccc(-c2nc(N3CCOCC3)c3oc4ncccc4c3n2)c1,enzyme activity,inhibitor,,10 µM,remaining activity,84%
O=C(NCc1ncc(C(F)(F)F)cc1Cl)c1ccc2c(c1)C1(CCS(=O)(=O)CC1)[C@H](C1CC1)N2S(=O)(=O)c1ccc(F)cc1,cell-free assay,,competition with immobilised ligand,1 µM,remaining binding,99%
CCOc1cc(-c2nncn2C)ccc1Nc1ncc2cc(C)nc(NCC(C)(C)C)c2n1,enzyme activity,inhibitor,FRET,1 µM,inhibition,< 15%
Cn1c2c(Cl)c(Cl)ccc2c2cc[nH]c(=O)c21,thermal stability,,DSF,10 µM,ΔTm,-0.4 °C
COc1cc(/C=C/C(=O)CC(=O)/C=C/c2ccc(O)c(OC)c2)ccc1O,enzyme activity,inhibitor,,1 µM,activity vs control,105%
O=C(Nc1cnn(-c2csc(C(=O)NC3COC3)c2)c1)Nc1c(F)cccc1Cl,enzyme activity,inhibitor,,5 µM,remaining activity,98.4%
Cc1nccc(COC(=O)N2C[C@@H]3[C@@H](CNC(=O)c4ccc5[nH]nnc5c4)[C@@H]3C2)n1,cell-free assay,,competition with immobilised ligand,1 µM,remaining binding,98%
Cc1cc(NC(=O)c2cccc3cc(-c4cccc5[nH]nc(N)c45)ccc23)ccc1F,enzyme activity,inhibitor,,0.1 µM,activity vs control,101%
CC(C)(C)c1nc2c(s1)c1nc(N)ncc1c1ccc(NS(=O)(=O)c3c(F)cccc3F)c(F)c12,enzyme activity,inhibitor,radiometric,1 µM,remaining activity,91%
O=C(Nc1ccc(Oc2ccc(F)cc2)cc1)N1CCc2ncccc2[C@H]1c1ccc(F)cc1,cell-free assay,,competition with immobilised ligand,1 µM,remaining binding,96%
Cn1c2c(Cl)c(Cl)ccc2c2cn[nH]c(=O)c21,thermal stability,,DSF,10 µM,ΔTm,0 °C
Cc1ccc(C(=O)Nc2ccc(CN3CCN(C)CC3)c(C(F)(F)F)c2)cc1C#Cc1cnc2cccnn12,enzyme activity,inhibitor,,23.5 nM,remaining activity,93%
N#Cc1ccc(Nc2ccc3[nH]c(=O)[nH]c3c2)c(Cl)c1,cell-free assay,,competition with immobilised ligand,1 µM,remaining binding,100%
CN1CC(Oc2cnc(C#N)cc2-c2ccn3nc(NC(=O)C4CC4)cc3c2)C1,enzyme activity,inhibitor,,1 µM,inhibition,-1%
Cc1nc(Cc2cccc(C(F)(F)F)c2)sc1-c1ccc(C(N)=O)nc1,cell-free assay,,competition with immobilised ligand,1 µM,remaining binding,99%
Cn1c2c(c3ccc(Cl)c(Cl)c31)C(C#N)C1(CCNCC1)NC2=O (racemic),thermal stability,,DSF,10 µM,ΔTm,0.5 °C
CNC(=O)c1cc(Oc2ccc(NC(=O)Nc3ccc(Cl)c(C(F)(F)F)c3)cc2)ccn1,enzyme activity,inhibitor,,0.3 µM,inhibition,-6%
CN(C)C1CCN(CC#Cc2nn(C3CCCC3)c3nc(NCc4ccccc4)ncc23)C1 (stereo not drawn),enzyme activity,inhibitor,FRET,1 µM,inhibition,0%
CCN1CCC2(CC1)NC(=O)c1c(c3ccc(Cl)c(Cl)c3n1C)C2C#N (racemic),thermal stability,,DSF,10 µM,ΔTm,0.6 °C
CCC(=O)N[C@@H]1CC[C@H](C(=O)N(C)c2ccc(-c3nc4ccccc4o3)cc2)C1,cell-free assay,,competition with immobilised ligand,1 µM,remaining binding,100%
CC/C(=N\NC(=O)NCc1cccc(O)c1)c1ccc(O)c(C)c1O,enzyme activity,inhibitor,,0.1 µM,inhibition,-2.6%
Nc1nc(NC2CCCCC2)sc1C(=O)c1ccccc1,enzyme activity,inhibitor,,10 µM,remaining activity,67%
FC(F)c1nc2ccccc2n1-c1nc(N2CCOCC2)nc(N2CCOCC2)n1,enzyme activity,inhibitor,,10 µM,remaining activity,107%
CCN(CC)CCNC(=O)c1c(C)[nH]c(/C=C2\C(=O)Nc3ccc(F)cc32)c1C,enzyme activity,inhibitor,,10 µM,inhibition,-5%
COc1cc(Nc2cnc(C#N)c(O[C@H](C)CN(C)C)n2)ncc1-c1cnn(C)c1,enzyme activity,inhibitor,radiometric,10 µM,remaining activity,73%
COc1cc2ncnc(Nc3ccc(Oc4ccccc4)c(C)c3C)c2cc1OC,enzyme activity,inhibitor,,1 µM,inhibition,2%
Cn1c2c(c3ccc(Cl)c(Cl)c31)C(C#N)C1(CCN(C(=O)OC(C)(C)C)CC1)NC2=O (racemic),thermal stability,,DSF,10 µM,ΔTm,-0.1 °C
Nc1ncnc2occ(-c3ccc(NC(=O)Nc4cc(C(F)(F)F)ccc4F)cc3)c12,cell-free assay,inhibitor,,20 µM,remaining signal,0.4%
O=C1Nc2ccc(Cl)cc2C1=Cc1cc(Cl)c(O)c(Cl)c1,cell-free assay,,,0.5 µM,remaining signal,97.8%
